Measurements reported in ChEMBL document CHEMBL4043277, “Enantioselective inhibitory abilities of enantiomers of notoamides against RANKL-induced formation of multinuclear osteoclasts” (Bioorg Med Chem Lett, 2017).
Activity calls are given as the source filed them. The calls are words filed in the database; no cut-off is given here.

Key:
RAW264 [1] = experiment: Inhibition of RANKL-induced formation of multinuclear osteoclasts in mouse RAW264 cells at 10 ug/ml after 4 days by p-NPP substrate based absorbance method; assay type: functional, cell-based
Method in brief: (§1)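 RAW264 cells in MEMα/10% FBS were plated for one day, then treated with compound plus soluble RANKL (250 ng/mL) for four days. After a PBS wash, cells were lysed on ice for 10 min in TRAP buffer (tartrate/acetate, pH 5.7). Extract was incubated with 2.5 mM p-nitrophenyl phosphate at 37°C for 4 h and stopped with NaOH. A405 was read in quadruplicate.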

[2] = Inhibition of RANKL-induced formation of multinuclear osteoclasts in mouse RAW264 cells after 4 days by p-NPP substrate based absorbance method; assay type: functional, cell-based; details: RAW264.7, 96 h; method in brief: as §1
RAW264 [3] = experiment: Inhibition of RANKL-induced formation of multinuclear osteoclasts in mouse RAW264 cells at 5 uM after 4 days by TRAP staining based assay; assay type: functional, cell-based
Method in brief: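 RAW264 cells were treated with compound plus soluble RANKL (250 ng/mL) for four days, then fixed in 4% paraformaldehyde for 10 min at room temperature. They were stained 1 h at room temperature with naphthol AS-MX phosphate/fast red violet LB in tartrate/acetate, pH 5.2. TRAP-positive cells with three or more nuclei were scored as multinuclear osteoclasts.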

[4] = Inhibition of RANKL-induced Ocstamp mRNA expression in mouse RAW264 cells at 5 uM after 5 days by RT-PCR method relative to control; assay type: functional; details: RAW264.7, 120 h
Method in brief: (§2)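 RAW264 cells grown in MEMα with 10% heat-inactivated FBS and penicillin/streptomycin at 37°C, 5% CO2. Cells were co-treated with RANKL (50 ng/mL) and compound for five days. Total RNA was analysed by real-time RT-PCR with SYBR Green: 95 °C 10 min, then cycles of 95 °C 10 s, annealing 5 s, 72 °C 14 s. Expression was calculated from duplicate experiments.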

[5] = Inhibition of RANKL-induced Acp5 mRNA expression in mouse RAW264 cells at 5 uM after 5 days by RT-PCR method relative to control; assay type: functional; details: RAW264.7, 120 h; method in brief: as §2
[6] = Inhibition of RANKL-induced Dcstamp mRNA expression in mouse RAW264 cells at 5 uM after 5 days by RT-PCR method relative to control; assay type: functional; details: RAW264.7, 120 h; method in brief: as §2
[7] = Inhibition of RANKL-induced Ctsk mRNA expression in mouse RAW264 cells at 5 uM after 5 days by RT-PCR method relative to control; assay type: functional; details: RAW264.7, 120 h; method in brief: as §2
[8] = Inhibition of RANKL-induced Atp6v0d2 mRNA expression in mouse RAW264 cells at 5 uM after 5 days by RT-PCR method relative to control; assay type: functional; details: RAW264.7, 120 h; method in brief: as §2
[9] = Inhibition of RANKL-induced Nfatc1 mRNA expression in mouse RAW264 cells at 5 uM after 5 days by RT-PCR method relative to control; assay type: functional; details: RAW264.7, 120 h; method in brief: as §2

| Compound | osteoclast formation inhibition (active/not active) (RAW264 [1]) | further results |
| --- | --- | --- |
| CC1(C)C=Cc2c(ccc3c2N(O)C(=O)[C@@]32C[C@@]34NC(=O)[C@]5(CCCN5C3=O)C[C@H]4C2(C)C)O1 | Active |  |
| CC(C)=CCc1c(O)ccc2c3c([nH]c12)C(C)(C)[C@H]1C[C@]24CCCN2C(=O)[C@@]1(C3)NC4=O |  | IC50 [2]: 4.4 µM |
| CC(C)=CCc1c(O)ccc2c3c([nH]c12)C(C)(C)[C@@H]1C[C@@]24CCCN2C(=O)[C@]1(C3)NC4=O |  | inhibition (RAW264 [3]): inactive; inhibition at 5 µM [4]: 20 to 50%; inhibition at 5 µM [5]: 20 to 50%; inhibition at 5 µM [6]: 20 to 50%; inhibition at 5 µM [7]: 20 to 50%; inhibition at 5 µM [8]: 20 to 50%; IC50 [2]: 1.7 µM; inhibition at 5 µM [9]: 20 to 50% |
| CC1(C)C=Cc2c(ccc3c2N(O)C(=O)[C@]32C[C@]34NC(=O)[C@@]5(CCCN5C3=O)C[C@@H]4C2(C)C)O1 | Active |  |
| C=CC(C)(C)[C@@]12Nc3c(ccc4c3C=CC(C)(C)O4)[C@]1(O)C[C@H]1C(=O)N3CCC[C@H]3C(=O)N12 | inactive |  |
| CC1(C)C=Cc2c(ccc3c4c([nH]c23)C(C)(C)[C@H]2C[C@@]35CCCN3C(=O)[C@]2(C4)NC5=O)O1 | Active |  |
| CC(C)=CCc1c(O)ccc2c3c([nH]c12)C(C)(C)[C@H]1CC24CCCN2C(=O)C1(C3)NC4=O (mixture of isomers) | Active |  |
| CC1(C)C=Cc2c(ccc3c2NC(=O)[C@]32C[C@]34NC(=O)[C@@]5(CCCN5C3=O)C[C@@H]4C2(C)C)O1 | Active |  |
| CC1(C)C=Cc2c(ccc3c4c([nH]c23)C(C)(C)[C@@H]2C[C@]35CCCN3C(=O)[C@@]2(C4)NC5=O)O1 | Active |  |
| C=CC(C)(C)[C@]1(C[C@@H]2NC(=O)[C@@H]3CCCN3C2=O)C(=O)Nc2c1ccc1c2C=CC(C)(C)O1 | inactive |  |
| CC1(C)C=Cc2c(ccc3c2NC(=O)[C@@]32C[C@@]34NC(=O)[C@]5(CCCN5C3=O)C[C@H]4C2(C)C)O1 | Active |  |
